One data set relates to MCP-1. Put plainly: MCP-1 release. It is filed as cell-based. The conditions noted are these: LPS-induced BV2 cells, pretreatment, concentration-dependent manner (Fig. 4 and 5).
The next data set has as its system TNF-α. The data set can be described thus: TNF-α release. It is filed as cell-based. Particulars: LPS-induced BV2 cells, pretreatment, concentration-dependent manner (Fig. 4 and 5).
A further data set in a line: Cytotoxicity. It is filed as cell-based. Particulars: mouse, BV2 microglial cells. The gist of the method: (§1)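 Mouse BV2 microglia in DMEM with 10% FBS and 1% penicillin–streptomycin, 37 °C, 5% CO2. Seeded at 2 × 10^4 cells/well for 24 h, then exposed to test compound (0, 5, 10, 20, 40, 80 μM) for 24 h. MTT at 500 μg mL−1 for 3 h, formazan dissolved in DMSO, A570. Mean ± SD (n = 3); one-way ANOVA with Dunnett versus vehicle.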

In another data set the test system is IL-6. The data set can be described thus: IL-6 release. It is filed as cell-based. Particulars: LPS-induced BV2 cells, pretreatment, concentration-dependent manner (Fig. 4 and 5).
The next data set concerns NF-κB (p65). Put plainly: Western blot of LPS-induced NF-κB. It is filed as cell-based. Particulars: pretreated 1 hour with the highest safety dose, LPS for 1 hour (Fig. 6). The gist of the method: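 BV2 cells (2 × 10^6 per 6 cm dish) got the highest non-cytotoxic test-compound concentration for 1 h, then LPS for 1 h. Lysates were centrifuged (4 °C, 12 000 rpm, 10 min), Bradford-quantified, 40 μg run on 10% SDS–PAGE and semi-dry blotted to nitrocellulose. P-p65, p65 (1:1000) and β-actin (1:2000) were detected by HRP anti-rabbit and ECL, then densitometry; one-way ANOVA/Bonferroni versus LPS.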
A general note: A western blot detects proteins with antibodies after separation by electrophoresis.

The subject of data set [1] is LPS-induced RAW264.7 cells. The conditions noted are these: cited from earlier work.
Another data set relates to BV2 microglial cells. Put plainly: Cytotoxicity. The data set is classed as cell-based. The conditions noted are these: 24 hours, MTT, mean ± SD (n = 3). An outline of the steps: as §1

As a reminder, the viability is a read-out of living cells in per cent, often relative to untreated cells. For the molecule `COC1=CC(=O)c2c(ccc3cc(OC)c(OC)c(OC)c23)C1=O` [Compound 1, 2,5,6,7-tetramethoxy-1,4-phenanthrenequinone], the “Effect on release of MCP-1” value with MCP-1 is listed as “significantly reduced”. The “Effect on release of TNF-α” value with TNF-α was “significantly reduced”. Also, in “Cytotoxicity”, the viability at 24 h, 5 µM was 101 ± 3.33%; the viability at 24 h, 10 µM was found to be 101.5 ± 0.67%; the viability at 24 h, 20 µM was 105 ± 7.09%; the viability at 24 h, 40 µM came to 102 ± 8.6%. Besides, the viability at 24 h, 80 µM in “Cytotoxicity” stood at 73.7 ± 18.5%. The “Effect on release of IL-6” value in the data set on IL-6 was “significantly reduced”.

With `COC1=CC(=O)c2ccc3cc(OC)c(OC)c(OC)c3c2C1=O` [Compound 3, 3,5,6,7-tetramethoxy-1,4-phenanthrenequinone], the “Effect on LPS-induced NF-κB (p65) phosphorylation (P-p65-NF-κB/p65-NF-κB ratio)” value in the data set with NF-κB (p65) was “significantly suppressed”. In addition, the “Effect on release of MCP-1” value in the data set on MCP-1 was “significantly reduced”. In the data set on TNF-α, the “Effect on release of TNF-α” value was “significantly reduced”. For the same molecule, in “Cytotoxicity”, the viability at 24 h, 5 µM stood at 99.9 ± 1.96%; the viability at 24 h, 10 µM turned out to be 95.6 ± 7.44%; the viability at 24 h, 20 µM came to 94.9 ± 3.76%; the viability at 24 h, 40 µM is 88.8 ± 6.76%. In the data set “Cytotoxicity”, the viability at 24 h, 80 µM was 55.1 ± 26.4%. Moreover, the “Effect on release of IL-6” value with IL-6 is given as “significantly reduced”.

Consider `COc1ccc2c(c1O)CCc1cc(O)cc(OC)c1-2` [Compound 4, 9,10-dihydro-2,5-dimethoxy-1,7-phenanthrenediol], for which, in “Cytotoxicity”, the viability at 24 h, 5 µM turned out to be 102 ± 3.53%; the viability at 24 h, 10 µM was 99.3 ± 5.77%; the viability at 24 h, 20 µM was 101 ± 2.3%; the viability at 24 h, 40 µM stood at 95.3 ± 3.88%. The viability at 24 h, 80 µM in the data set “Cytotoxicity” turned out to be 49.1 ± 24.6%.

`O=Cc1ccc(O)cc1` [Compound 5, p-hydroxybenzaldehyde]: in “Cytotoxicity”, the viability at 24 h, 5 µM is 105 ± 1.81%; the viability at 24 h, 10 µM was 104 ± 7.68%; the viability at 24 h, 20 µM came to 101 ± 7.37%; the viability at 24 h, 40 µM came out at 101 ± 14.9%. Also, the viability at 24 h, 80 µM in the data set “Cytotoxicity” was determined as 94.5 ± 21.6%.

In the case of `COc1cc(O)cc2c1-c1c(O)cccc1CC2` [Compound 7, hircinol], in the data set “Cytotoxicity”, the viability at 24 h, 5 µM is 105 ± 4.37%; the viability at 24 h, 10 µM was determined as 108 ± 3.16%; the viability at 24 h, 20 µM was found to be 112 ± 2.51%; the viability at 24 h, 40 µM was found to be 111 ± 1.88%. Besides, the viability at 24 h, 80 µM in “Cytotoxicity” was found to be 104 ± 9.12%.

With `COc1cc2c(ccc3cc(OC)c(O)c(OC)c32)cc1O` [Compound 8, 3,7-dihydroxy-2,4,6-trimethoxyphenanthrene], in the data set “Cytotoxicity”, the viability at 24 h, 5 µM worked out at 106.3 ± 0.36%; the viability at 24 h, 10 µM was 100 ± 6.16%; the viability at 24 h, 20 µM was 108.2 ± 0.53%; the viability at 24 h, 40 µM worked out at 113 ± 1.57%. Moreover, in “Cytotoxicity”, the viability at 24 h, 80 µM is 94.4 ± 21.2%.

With `COc1cc2ccc3cccc(O)c3c2c(OC)c1O` [Compound 9, bulbophyllanthrin], in the data set “Cytotoxicity”, the viability at 24 h, 5 µM came out at 102 ± 2.99%; the viability at 24 h, 10 µM amounted to 101 ± 4.09%; the viability at 24 h, 20 µM came out at 105 ± 3.47%; the viability at 24 h, 40 µM was found to be 105 ± 5.59%. Also, the viability at 24 h, 80 µM in the data set “Cytotoxicity” came out at 112 ± 5.8%.

Turning to `O=C(O)c1ccc(O)cc1` [Compound 10, p-hydroxybenzoic acid], in “Cytotoxicity”, the viability at 24 h, 5 µM was 101 ± 2.85%; the viability at 24 h, 10 µM was determined as 96.6 ± 1.58%; the viability at 24 h, 20 µM came to 104 ± 7.79%; the viability at 24 h, 40 µM is 95.8 ± 4.1%. For the same molecule, the viability at 24 h, 80 µM in the data set “Cytotoxicity” turned out to be 85.1 ± 9.87%.

`COc1cc(C(=O)O)ccc1O` [Compound 11, vanillic acid]: in the data set “Cytotoxicity”, the viability at 24 h, 5 µM worked out at 102.9 ± 0.86%; the viability at 24 h, 10 µM came to 99.7 ± 1.55%; the viability at 24 h, 20 µM amounted to 98.77 ± 0.86%; the viability at 24 h, 40 µM was 94.8 ± 2.82%. The viability at 24 h, 80 µM in the data set “Cytotoxicity” came to 86.4 ± 4.09%.

For the molecule `COc1cc(O)c(Cc2ccc(O)cc2)c2c1-c1ccc(O)cc1CC2` [Compound 14, 1-(4-hydroxylbenzyl)-4-methoxy 9,10-dihydrophenanthrene 2,7-diol], the “Effect on release of MCP-1” value with MCP-1 is “significantly reduced”. Moreover, the “Effect on release of TNF-α” value in the data set with TNF-α is “significantly reduced”. For the same molecule, in “Cytotoxicity”, the viability at 24 h, 5 µM was 108 ± 3.2%; the viability at 24 h, 10 µM stood at 97.9 ± 8.91%; the viability at 24 h, 20 µM worked out at 91.9 ± 1.47%; the viability at 24 h, 40 µM turned out to be 65.9 ± 4.08%. Also, the viability at 24 h, 80 µM in the data set “Cytotoxicity” amounted to 26.7 ± 14.7%. Further, in the data set with IL-6, the “Effect on release of IL-6” value is “significantly reduced”.

For `O=C(O)c1ccc(CO)cc1` [Compound 15, 4-hydroxymethyl benzoic acid], in “Cytotoxicity”, the viability at 24 h, 5 µM came out at 103 ± 1.97%; the viability at 24 h, 10 µM was found to be 105 ± 3.91%; the viability at 24 h, 20 µM worked out at 111 ± 2.26%; the viability at 24 h, 40 µM amounted to 108 ± 2.12%. Further, the viability at 24 h, 80 µM in “Cytotoxicity” was 104 ± 3.05%.

In the case of `COc1cc(/C=C/C(=O)NCCc2ccc(O)cc2)ccc1O` [Compound 17, N-trans-feruloyl tyramine], in “Cytotoxicity”, the viability at 24 h, 5 µM worked out at 107 ± 6.44%; the viability at 24 h, 10 µM is 97.3 ± 7.01%; the viability at 24 h, 20 µM stood at 101 ± 8.73%; the viability at 24 h, 40 µM is 101 ± 5.33%. Moreover, the viability at 24 h, 80 µM in the data set “Cytotoxicity” was found to be 84.9 ± 5.53%.

In the case of coelonin [Compound 6], in the data set on MCP-1, the “Effect on release of MCP-1” value was “significantly reduced”. In addition, the “Effect on release of TNF-α” value in the data set with TNF-α is “significantly reduced”. For the same molecule, in data set [1], the Anti-inflammatory activity result was “anti-inflammatory activity”. Besides, the “Percentage viability (%)” value was determined as 106.33 ± 4.65% in the data set with BV2 microglial cells (5 μM); 108.08 ± 5.54% in the data set on BV2 microglial cells (10 μM); 105.55 ± 7.76% in the data set with BV2 microglial cells (20 μM); 76.69 ± 2.86 % in the data set with BV2 microglial cells (40 μM); 44.78 ± 13.23 % with BV2 microglial cells (80 μM). For the same molecule, the “Effect on release of IL-6” value in the data set with IL-6 is “significantly reduced”.

Source of the values: publication PMC11375963 (RSC Advances, 2024).
